Test results: ChEMBL document CHEMBL1153326, “Benzo(h)quinoline derivatives as G-quadruplex binding agents” (Bioorg Med Chem Lett, 2009)

Key:
Format in all cases: nucleic-acid assay
Nucleic Acid [1] = experiment: Binding affinity to human telomeric DNA G-quadruplex assessed as melting temperature at 0.5 uM by fluorescein-rhodamine based FRET assay
How it was run: (§1)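 Human telomeric-repeat G-quadruplex oligo carrying a 5'/3' fluorescein–rhodamine FRET pair. Compound at 0.5 µM with the oligo at half that concentration, in 10 mM cacodylate, 100 mM NaCl, pH 7.4. Heated from 20 to 80 °C at 1 °C/min with a 2 min equilibration at each step. Emission read at 518 nm; Tm taken from the melting curve, ΔTm against no compound.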

Nucleic Acid [2] = experiment: Binding affinity to human telomeric DNA assessed as equilibrium binding constant by SPR
How it was run: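 SPR steady-state analysis against human telomeric quadruplex and duplex DNA, with multiple injections over a range of drug concentrations. Binding constants derived from the relative instrument response.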

Nucleic Acid [3] = experiment: Displacement of thiazole orange from synthetic oligo 22G DNA G-quadruplex by fluorescence displacement assay
How it was run: (§2)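 Compound titrated into 0.25 µM oligonucleotide (22G quadruplex or 17 bp duplex) with thiazole orange in 10 mM cacodylate, pH 7.4, plus 100 mM KCl. Full fluorescence spectrum recorded after each addition and peak area plotted against compound concentration. Concentration cutting the area by 50% taken as IC50; binding constant calculated from a simple competitive binding model.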

Nucleic Acid [4] = experiment: Binding affinity to human telomeric DNA G-quadruplex assessed as change in melting temperature at 0.5 uM by fluorescein-rhodamine based FRET assay; how it was run: as §1
Nucleic Acid [5] = experiment: Selectivity for synthetic oligo 22G DNA G-quadruplex over synthetic oligo 17bp DNA duplex
How it was run: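 Ratio of the thiazole-orange displacement binding constant for the 22G quadruplex to that for the 17 bp duplex. Both constants come from titrating compound into 0.25 µM oligo with dye in 10 mM cacodylate, pH 7.4, 100 mM KCl, taking the 50% loss of peak area as IC50, and applying a competitive binding model.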

Nucleic Acid [6] = experiment: Displacement of thiazole orange from synthetic oligo 17bp DNA duplex by fluorescence displacement assay; how it was run: as §2
Nucleic Acid [7] = experiment: Binding affinity to DNA G-quadruplex

Structure (SMILES): CN1CCN(CCNC(=O)c2c[nH]c3c(ccc4ccccc43)c2=O)CC1
- Tm (Nucleic Acid [1]): 54.9 °C
- K (Nucleic Acid [2]): 0.5 ×10⁵ /M
- K (Nucleic Acid [3]): 0.19 ×10⁵ /M
- ΔTm (Nucleic Acid [4]): 3.69 °C
- Ratio (Nucleic Acid [5]): 0.37
- K (Nucleic Acid [6]): 0.5 ×10⁵ /M

Structure (SMILES): CN(C)c1ccc(NC(=O)c2cc(=O)c3ccc4ccccc4c3[nH]2)cc1
- Tm (Nucleic Acid [1]): 51.6 °C
- K (Nucleic Acid [2]): 0.3 ×10⁵ /M
- K (Nucleic Acid [3]): 3.9 ×10⁵ /M
- ΔTm (Nucleic Acid [4]): 0.41 °C
- Ratio (Nucleic Acid [5]): 7.4
- K (Nucleic Acid [6]): 0.53 ×10⁵ /M

Structure (SMILES): CN(C)CCCNC(=O)c1cc2[nH]c3c(cnc4ccc([N+](=O)[O-])cc43)c(=O)c2n1C
- Kapp (Nucleic Acid [7]): 2.7 ×10⁴ /M

Structure (SMILES): O=C(NCCN1CCCC1)c1c[nH]c2c(ccc3ccccc32)c1=O
- Tm (Nucleic Acid [1]): 56 °C
- K (Nucleic Acid [2]): 0.4 ×10⁵ /M
- K (Nucleic Acid [3]): 0.53 ×10⁵ /M
- ΔTm (Nucleic Acid [4]): 4.36 °C
- Ratio (Nucleic Acid [5]): 2.5
- K (Nucleic Acid [6]): 0.21 ×10⁵ /M

Structure (SMILES): CN(C)c1ccc(NC(=O)c2c[nH]c3c(ccc4ccccc43)c2=O)cc1
- Tm (Nucleic Acid [1]): 51.4 °C
- K (Nucleic Acid [3]): 0.53 ×10⁵ /M
- ΔTm (Nucleic Acid [4]): 0.19 °C
- Ratio (Nucleic Acid [5]): 0.71
- K (Nucleic Acid [6]): 0.74 ×10⁵ /M

Structure (SMILES): O=C(NCCN1CCCC1)c1cc(=O)c2ccc3ccccc3c2[nH]1
- Tm (Nucleic Acid [1]): 52.6 °C
- K (Nucleic Acid [3]): 0.23 ×10⁵ /M
- ΔTm (Nucleic Acid [4]): 1.35 °C
- Ratio (Nucleic Acid [5]): 0.55
- K (Nucleic Acid [6]): 0.41 ×10⁵ /M

Structure (SMILES): O=C(NCCN1CCCCC1)c1c[nH]c2c(ccc3ccccc32)c1=O
- Tm (Nucleic Acid [1]): 56.4 °C
- K (Nucleic Acid [3]): 2.5 ×10⁵ /M
- ΔTm (Nucleic Acid [4]): 5.17 °C
- Ratio (Nucleic Acid [5]): 10.4
- K (Nucleic Acid [6]): 0.24 ×10⁵ /M

Structure (SMILES): O=C(NCCN1CCNCC1)c1cc(=O)c2ccc3ccccc3c2[nH]1
- Tm (Nucleic Acid [1]): 52.5 °C
- K (Nucleic Acid [3]): 0.53 ×10⁵ /M
- ΔTm (Nucleic Acid [4]): 1.27 °C
- Ratio (Nucleic Acid [5]): 0.21
- K (Nucleic Acid [6]): 2.5 ×10⁵ /M

Structure (SMILES): O=C(Nc1ccncc1)c1c[nH]c2c(ccc3ccccc32)c1=O
- Tm (Nucleic Acid [1]): 56.5 °C
- K (Nucleic Acid [3]): 1.4 ×10⁵ /M
- ΔTm (Nucleic Acid [4]): 5.29 °C
- Ratio (Nucleic Acid [5]): 0.51
- K (Nucleic Acid [6]): 2.5 ×10⁵ /M

Structure (SMILES): O=C(Nc1ccccc1)c1c[nH]c2c(ccc3ccccc32)c1=O
- Tm (Nucleic Acid [1]): 52.3 °C
- K (Nucleic Acid [3]): 1.4 ×10⁵ /M
- ΔTm (Nucleic Acid [4]): 1.05 °C
- Ratio (Nucleic Acid [5]): 0.22
- K (Nucleic Acid [6]): 6 ×10⁵ /M

Structure (SMILES): O=C(NCCN1CCNCC1)c1c[nH]c2c(ccc3ccccc32)c1=O
- Tm (Nucleic Acid [1]): 52.4 °C
- K (Nucleic Acid [3]): 0.3 ×10⁵ /M
- ΔTm (Nucleic Acid [4]): 1.19 °C
- Ratio (Nucleic Acid [5]): 0.4
- K (Nucleic Acid [6]): 0.75 ×10⁵ /M

Structure (SMILES): O=C(NCCN1CCCCC1)c1cc(=O)c2ccc3ccccc3c2[nH]1
- Tm (Nucleic Acid [1]): 52.2 °C
- K (Nucleic Acid [3]): 0.05 ×10⁵ /M
- ΔTm (Nucleic Acid [4]): 1 °C
- Ratio (Nucleic Acid [5]): 0.05
- K (Nucleic Acid [6]): 1.1 ×10⁵ /M

Structure (SMILES): O=C(Nc1ccncc1)c1cc(=O)c2ccc3ccccc3c2[nH]1
- Tm (Nucleic Acid [1]): 51.9 °C
- K (Nucleic Acid [3]): 0.42 ×10⁵ /M
- ΔTm (Nucleic Acid [4]): 0.69 °C
- Ratio (Nucleic Acid [5]): 0.84
- K (Nucleic Acid [6]): 0.5 ×10⁵ /M
